Data set [1] concerns the target T1, ADP-ribosyl cyclase/cyclic ADP-ribose hydrolase 1 (Homo sapiens, UniProt P28907).
T1 sequence (P28907 whole entry): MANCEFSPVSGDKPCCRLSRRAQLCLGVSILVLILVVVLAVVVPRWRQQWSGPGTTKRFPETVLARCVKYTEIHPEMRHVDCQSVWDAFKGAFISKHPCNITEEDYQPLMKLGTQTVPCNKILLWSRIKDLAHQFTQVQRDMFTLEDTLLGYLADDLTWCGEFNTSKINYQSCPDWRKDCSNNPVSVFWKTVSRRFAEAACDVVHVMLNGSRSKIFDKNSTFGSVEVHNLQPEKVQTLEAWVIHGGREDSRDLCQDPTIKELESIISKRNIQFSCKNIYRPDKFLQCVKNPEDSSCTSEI
Kind of data set: Drug metabolism assessed as human CD38 catalytic domain-mediated compound hydrolysis at 1 mM using 4 mg/mL CD38 by RP-HPLC method. It counts as ADME. The settings on record: 1000 µM. Summed up:
(§1)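 Human CD38 catalytic domain diluted in 20 mM Tris-HCl pH 8 to 4 mg/mL or 1 μg/mL, added to inhibitor (1 mM final) at room temperature; no-enzyme control run in parallel. At time points, aliquots diluted 20-fold in water and analysed by RP-HPLC: isocratic elution, 1 mL/min, ion-pair buffer 0.17% cetrimide and 45% phosphate buffer (pH 6.4) in MeOH, photodiode array detection 210–350 nm.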

Data set [2] concerns the target T1, ADP-ribosyl cyclase/cyclic ADP-ribose hydrolase 1. Kind of data set: Inhibition of human CD38 catalytic domain assessed as reduction in cADPR hydrolysis incubated for 10 mins by fluorimetric cycling assay.
Data set [3] has the same target. As to the kind of experiment: Drug metabolism assessed as human CD38 catalytic domain-mediated compound hydrolysis at 1 mM using 1 ug/mL CD38 by RP-HPLC method. The conditions noted are these: 1000 µM. The data set is classed as ADME. Summed up:
as §1

Data set [4] shares this target. Kind of data set: Drug metabolism assessed as human CD38 catalytic domain-mediated compound hydrolysis at 1 mM by RP-HPLC method. The data set is classed as ADME. The conditions noted are these: 1000 µM. The gist of the method: as §1
The target is the same in data set [5]. Kind of data set: Drug metabolism assessed as human CD38 catalytic domain-mediated compound hydrolysis by measuring 8-NH2-N9-butyl-IDPR level at 1 mM by RP-HPLC method. It counts as ADME. The settings on record: 1000 µM. Summed up:
as §1

A short description of data set [6]: Retention time of the compound at 1 mM in presence of human CD38 catalytic domain by RP-HPLC method. The data set is classed as physicochemical. The conditions noted are these: 1000 µM. Summed up:
as §1

A short description of data set [7]: Retention time of the compound using 1 mM 8-NH2-N9-butyl-cIDPR in presence of human CD38 catalytic domain by RP-HPLC method. The data set is classed as physicochemical. The gist of the method: as §1
The target of data set [8] is T1, ADP-ribosyl cyclase/cyclic ADP-ribose hydrolase 1. As to the kind of experiment: Drug level assessed as human CD38 catalytic domain-mediated compound formation using 1 mM 8-NH2-N9-butyl-cIDPR by RP-HPLC method. It counts as ADME. The gist of the method:
as §1

For the compound `O=c1c2ncn3c2ncn1[C@@H]1O[C@H](COP(=O)(O)OP(=O)(O)OC[C@H]2O[C@@H]3[C@H](O)[C@@H]2O)[C@@H](O)[C@H]1O`, the Drug metabolism entry in data set [1] is “metabolite_detected”; in data set [3], “metabolite_notdetected”; in data set [4] it was “metabolite_detected”. In addition, the IC50 in data set [2] was found to be 276 µM.
As to `O=c1c2ncn3c2ncn1[C@@H]1O[C@H](COP(=O)(O)OP(=O)(O)OCCCC3)[C@@H](O)[C@H]1O`, the Drug metabolism entry in data set [4] is listed as “metabolite_detected”.
With `O=c1c2nc(Br)n3c2ncn1[C@@H]1O[C@H](COP(=O)(O)OP(=O)(O)OCCCC3)[C@@H](O)[C@H]1O`, in data set [4], the Drug metabolism entry is “metabolite_detected”.
On to `Nc1nc2c(=O)n3cnc2n1CCCCOP(=O)(O)OP(=O)(O)OC[C@H]1O[C@@H]3[C@H](O)[C@@H]1O`, for which the Drug metabolism result in data set [1] is given as “metabolite_detected”; in data set [3] it was “metabolite_notdetected”; in data set [5], “metabolite_detected”. Also, in data set [6], the Retention_time is recorded as 9.1 min.
As to `Nc1nc2c(=O)[nH]cnc2n1CCCCOP(=O)(O)OP(=O)(O)OC[C@H]1OC(O)[C@H](O)[C@@H]1O` (some centres not stated), in data set [7], the Retention_time is reported as 10.6 min. The Drug metabolism entry in data set [8] is on record as “metabolite_detected”.

One may read the IC50 as the point on the concentration scale where inhibition reaches its midpoint.

The values above are taken from ChEMBL document CHEMBL3351721, “Cyclic adenosine 5'-diphosphate ribose analogs without a "southern" ribose inhibit ADP-ribosyl cyclase-hydrolase CD38” (J Med Chem, 2014).
